# Source: PubChem BioAssay
# L major viab – reduces viability of Leishmania major promastigotes; inhibition, % at 10 µM; resazurin fluorescence viability; 200,000 compounds, 9% hits; in the data active = inhibition above about 50%;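 note: promastigotes grown with compound for 44 hours at 28 °C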
# DTT redox prof – compounds producing H2O2 with reducing agent – biochemical, NIH compound library profiling, artefact control for MLSCN library redox annotation, primary screen; DTT-dependent redox cycling H2O2, phenol red/HRP absorbance; 100% = 100 µM peroxide control, 0% = buffer; activation, % at 10 µM; 200,000 compounds, 0.03% hits;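 active = activation of at least 50% relative to the plate's high and low controls in the primary single-dose screen; inactive = activation below 50%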;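 note: compound incubated with DTT at 0.8 mM final as the reducing agent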
# Lipid droplet – hepatic lipid droplet formation modulation; AML12 mouse hepatocytes, oleate lipid droplets, BODIPY imaging; inhibition, % at 6.5 µM; 240,000 compounds, 0.4% hits;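 active = lipid droplet intensity inhibited by at least 50%, with more than 500 cells counted; inconclusive = wells with under 300 cells, treated as cytotoxic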
#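 Assay system: AML12 hepatocytes (mouse); Probe or stimulus: oleic acid at 100 µM to induce lipid droplet formation; Dosing: compound at 6.5 µM only; Schedule: compound with oleate, overnight; Detection: fluorescence imaging, 20x objective, two fields per well; Measure: % inhibition of lipid droplet signal.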
# MPTP inh – permeability transition pore inhibition; isolated mouse mitochondria, Ca2+ swelling absorbance, 30 min; inhibition, % at 10 µM; AID 602449; 360,000 compounds, 1.4% hits;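 active = inhibition of 50% or more, scaled per plate between neutral and stimulator controls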;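 note: 0% = DMSO wells given calcium and 100% = 1 mM EGTA wells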
# T cruzi repl – T. cruzi replication inhibition. T. cruzi beta-gal in NIH3T3, luminescence, 90 h. inhibition, % (concentration not given with the values). 300,000 compounds, 1.4% hits. AID 1885;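 active = mean inhibition across valid replicates above about 55%, limit read from the data; inconclusive = mean below that limit but half or more replicates reach it; inactive = mean below it, under half of replicates reach it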;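 note: signal also drops with host cell toxicity which is not excluded here; 0% = plate median of DMSO wells and 100% = zero luminescence signal; higher percent means less beta-gal luminescence so fewer parasites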
#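 Test system: β-gal T. cruzi (Tulahuen C4) inside NIH/3T3 cells / Quantity: 5,000 cells/well / Measured by: luminescence from GalScreen with 0.05% NP40, read after 60 min / Medium: DMEM plus 2% FBS / Measure: parasite load inhibition, % / Reagent: Tulahuen C4 trypomastigotes, 5000/well / Schedule: co-culture of at least 90 h after 3 h attachment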
# * = called active by the depositor; ? = inconclusive; . = not tested or not shown. This excerpt belongs to a sample that is enriched for hits.
SMILES,L major viab,DTT redox prof,Lipid droplet,MPTP inh,T cruzi repl
CCN1/C(=C/c2cc[n+](CCCS(=O)(=O)[O-])c3ccccc23)Sc2ccccc21,100*,-3,0,1,21
CCCCOc1ccc(CN2CCC(O)CC2)cc1,91*,0,.,0,?
Cc1ccc(C)c(Cn2c(C(=O)OC(C)C)cc3c2ccn3C)c1,95*,0,.,2,14
CNc1ccc(Br)cc(C(=O)/C=C/c2cccc(Cl)c2Cl)c1=O,96*,0,-3,4,.
Cc1cc(=O)oc2cc(Oc3ccc([N+](=O)[O-])cc3[N+](=O)[O-])ccc12,86*,0,17,1,-3
O=c1[nH]c(N/N=C\c2ccc(F)cc2)nc2ccccc12,65*,-1,2,3,-10
Cc1cccc(-c2cc3nc4c(c(NCc5ccco5)n3n2)CCCC4)c1,67*,-4,.,8,48
CC(C)CCN1CCN(CC(c2ccccc2)c2ccccc2)CC1CCO (centres undefined),91*,-1,-6,1,6
O=C(NC(Cc1ccccc1)C(=O)O)/C(=C/c1ccccc1)NC(=O)c1cccc(Br)c1 (centres undefined),-10,1,10,3,-6
C(=N\Nc1ccccc1)/c1ccc(N2CCOCC2)cc1,3,1,.,0,18
CC(C)(C)[C@H]1COC(=O)[C@@H](Cc2ccc(F)cc2)CC/C=C/C[C@@H](CC(=O)N[C@@H](CO)Cc2ccccc2)C(=O)N1,.,.,.,0,.
OC(COc1ccc(C2C=CCC2)cc1)CN1CCCCC1 (centres undefined),97*,0,.,2,21
CC(C)c1ccc(N2C(=O)CC(NNC(=O)c3cccnc3)C2=O)cc1 (centres undefined),.,.,1,7,-10
COc1cc(-c2nnc(CSc3nnc(Nc4ccc(Oc5ccccc5)cc4)s3)o2)cc(OC)c1OC,77*,0,18,12,36
COc1cc(C(=O)OC2CCOC2=O)cc(Cl)c1OC (centres undefined),.,.,-3,-1,-11
C#CCNC(=O)C1=C[C@@H](C(C)(C)C)C[C@@H](OCc2ccc(CO)cc2)O1,98*,-1,8,0,-4
S=C(NCc1ccccc1)Nc1cccc2cnccc12,.,.,-60,12,-5
Cc1cc2ccccc2cc1C(=O)c1ccccc1,.,.,.,0,.
CCN(CC)c1ccc(NC(=O)c2cccc(C)c2)cc1S(=O)(=O)Nc1ccccc1OC,97*,0,7,5,27
CC(C)C(c1nnnn1C1CCCCC1)N1CCc2ccccc2C1 (centres undefined),67*,1,.,2,-3
C=C(C)COc1ccc(-c2ncncc2Oc2ccc(OC)cc2)c(O)c1,66*,0,-2,-2,.
CCCn1c(C(O)c2cccc(OC)c2)nc2ccccc21 (centres undefined),.,.,.,1,3
CC1CCCCN1C(=S)Nc1ccc2nc3n(c(=O)c2c1)CCCCC3 (centres undefined),59*,0,18,0,-9
Cc1sc(NC(=O)CSc2nnc(N)s2)c(C#N)c1C,.,.,-2,1,5
COc1ccc(CCn2c(=N)c(C(=O)N3CCN(C)CC3)cc3c(=O)n4ccccc4nc32)cc1,88*,3,.,2,-9
SMILES,L major viab,DTT redox prof,Lipid droplet,MPTP inh,T cruzi repl
O=C(Cn1cc(COc2ccc(Cl)c(Cl)c2)nn1)NS(=O)(=O)c1ccccc1C(F)(F)F,.,.,.,0,.
CCn1c(=O)c2[nH]c(SC)nc2n(CC)c1=O,.,.,.,0,.
O=C(c1ccc([N+](=O)[O-])cc1)N1CCSC1c1cccc(Cl)c1 (centres undefined),51*,0,-48,-1,11
CC(C)n1c(N2CCN(CC(=O)Nc3ccc4c(c3)OCCO4)CC2)nc2ccccc21,51*,2,.,0,1
O=C(NC1CCCC1)C(c1ccsc1)N(Cc1ccco1)C(=O)Cc1cccs1 (centres undefined),62*,-1,.,-3,0
CCN(Cc1ccccc1)c1ccc(/C=N/N=C(N)N)cc1,100*,0,-2,4,?
O=S(=O)(c1ccc(Cl)cc1)N1CCC(n2cnc3cc(C(F)(F)F)ccc32)CC1,-2,-1,.,0,56*
COCCN(C(=S)Nc1c(C)cc(C)cc1C)C(C)c1cccs1 (centres undefined),98*,0,-60,1,4
CN(Cc1ccccc1)C(=O)C1CCN(S(=O)(=O)c2ccc(-n3cnnn3)cc2)CC1,.,.,-2,-2,2
CN1CCN(S(=O)(=O)c2ccc(NC(=O)Nc3cccc(Cl)c3)cc2)CC1,98*,0,-11,17,-11
CCOC(=O)c1c(C)oc2c1c(C=NCC1CCCO1)c(O)c1ccccc12 (centres undefined),98*,-3,.,0,15
O=C(c1ccc([N+](=O)[O-])cc1)N1CCSC1c1ccccc1 (centres undefined),4,0,0,0,-14
COc1ccc(CCNC(=O)c2c(O)c3ccccc3[nH]c2=O)cc1OC,.,.,-5,0,-1
COc1ccc(CNC(=O)c2ccc3c(c2)NC(=O)C(C)S3)cc1 (centres undefined),.,.,1,2,10
O=C(Nc1cccc(O)c1)c1ccccc1,62*,1,-2,-1,4
Cc1cccc(NC(=O)CS(=O)CC(=O)Nc2cnc3ccccc3c2)c1C (centres undefined),.,.,-6,-1,12
Cn1nc(C(=O)NC2CCCc3ccccc32)ccc1=O (centres undefined),2,-1,13,-1,-15
COc1ccc(C(=O)N2CCCN(C)CC2)cc1S(=O)(=O)N1CCCc2ccccc21,55*,-2,.,0,13
Cc1ccc(CNC(=O)C(=O)NCC2OCCN2C(=O)c2ccc3c(c2)OCO3)cc1 (centres undefined),2,0,-2,1,-1
O=C(Nc1nnc(-c2ccc(F)cc2)o1)C1CCCN1S(=O)(=O)c1cccs1 (centres undefined),.,.,.,-2,-3
O=C(O)c1ccc(-c2cccc(Cl)c2)o1,-8,-1,.,0,-10
O=C(OCC(=O)N1CCC(c2ccccc2)=N1)c1ccc([N+](=O)[O-])s1,.,.,.,0,55*
COc1ccc(N2C(=O)c3ccccc3NC(=O)C2C(=O)Nc2ccc3c(c2)OCCO3)cc1 (centres undefined),.,.,.,1,.
CCOC(=O)C1=C(N)N(c2ccccc2)C2=C(C(=O)CCC2)C1c1cccnc1 (centres undefined),72*,0,0,1,27
CC1(C)CC(=O)C2=C(C1)Nc1ccccc1NC2c1ccccn1 (centres undefined),-1,0,2,2,-11
